# Sampled rows, rich in hits. Any-hit rate of the full collection: about 1.3%.
# PGE2 EP2 inh: human EP2 receptor antagonists, primary screen, TR-FRET cAMP, C6 glioma cells; Prostaglandin E2 receptor EP2 subtype (Homo sapiens), P43116; C6 glioma cells expressing human EP2; cells stimulated with saturating PGE2; inhibition, % at 25 µM; hit rate 0.52% among 260,000;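 active = percent inhibition above 40 after rounding to a whole number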;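 note: rat C6 glioma host cells with rolipram phosphodiesterase inhibitor present; the protocol text gives 20 µM as final concentration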
# JMJD2C inh: inhibitors of GASC-1 histone demethylase, primary screen, biochemical, fluorescence, DELFIA europium; Lysine-specific demethylase 4C (Homo sapiens), Q9H3R0; GST-JMJD2C(1-420) H3K9me3 demethylation; inhibition, % at 2.35 µM; hit rate 0.069% among 330,000;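 active = more than half of a compound's replicate wells show inhibition beyond 50%, single wells judged on their own value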;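 note: signal counts dimethyl H3K9 product captured on neutravidin plate; 0% = median of DMSO wells and 100% = 0.3 times that DMSO median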
# NR2E3 ag-1: inhibitors of NR2E3-RetCOR corepressor binding, primary screen, NR2E3 agonist project, biochemical, TR-FRET, GST-NR2E3, biotin-RetCOR; Photoreceptor-specific nuclear receptor (Homo sapiens), Q9Y5X4; 1536-well; inhibition of corepressor binding, % at 4.78 µM; hit rate 0.12% among 320,000; AID 2300, 2010;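 active = percent inhibition above the cutoff of mean plus 3 SD of all tested compounds, set per screening campaign, cut at about 20% in these data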;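 note: 0% = DMSO wells and 100% = biotin wells as full block of FRET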
# Target sequence (Q9Y5X4 whole entry, looked up): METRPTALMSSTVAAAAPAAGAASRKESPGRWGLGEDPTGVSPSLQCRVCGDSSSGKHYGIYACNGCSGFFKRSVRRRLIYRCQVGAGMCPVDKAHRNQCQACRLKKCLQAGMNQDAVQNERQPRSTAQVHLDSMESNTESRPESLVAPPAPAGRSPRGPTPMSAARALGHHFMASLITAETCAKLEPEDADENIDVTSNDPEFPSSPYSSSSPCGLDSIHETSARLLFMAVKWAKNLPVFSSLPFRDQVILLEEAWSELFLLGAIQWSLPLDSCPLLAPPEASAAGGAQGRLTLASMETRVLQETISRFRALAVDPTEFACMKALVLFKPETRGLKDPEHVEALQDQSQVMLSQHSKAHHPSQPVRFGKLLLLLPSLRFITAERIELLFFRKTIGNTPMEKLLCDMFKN
#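 Test system: GST-NR2E3 and biotin-RetCOR proteins | Quantity: 1.35 nM GST-tagged NR2E3 final | Medium: Tris pH 7.5 | Also added: 7 nM biotin-RetCOR | Dosing: Compound at 4.8 µM, single dose | Timing: 5 h at 4 °C | Detection: Time-resolved FRET | Read-out basis: Percent inhibition | Benchmarks: Biotin wells as high control, 0.6% DMSO wells as low control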
# Furin inh: human furin inhibitors, primary screen, biochemical, fluorescence intensity | P09958 | purified furin, fluorogenic substrate cleavage | hit rate 0.061% among 220,000 | inhibition, % at 20 µM or 30 µM; in the data active = inhibition above about 25%
# NR2E3 ag-2: NR2E3 agonists in two-hybrid cells, primary screen, cell-based, luminescence, CHO-S, Gal4-NCOR/VP16-NR2E3; luciferase; inhibition of corepressor binding, % at 3.98 µM; hit rate 0.35% among 360,000; AID 602229, 2012;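 active = inhibition above the mean of all tested compounds plus 3 SD, cut at about 70% in these data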;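 note: 0% = DMSO with NR2E3 transfected cells and 100% = cells lacking NR2E3 construct; higher means lower luciferase signal from less NR2E3 corepressor binding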
# EP2 modulator: EP2 receptor modulators, cAMP readout, primary screen, cell-based, HTRF cAMP, PGE2 stimulation; Prostaglandin E2 receptor EP2 subtype (Homo sapiens), P43116; EP2-expressing cells, cAMP HTRF FRET, PGE2 co-stimulation; induction, % at 25 µM; hit rate 0.83% among 260,000;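 active = compounds whose cAMP rise, as percent of the full-agonist control response, exceeds 60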;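 note: rat C6 glioma line stably carrying human EP2 under a CMV promoter; the protocol text gives 20 µM as final concentration; 100% = response of wells given 1 µM PGE2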
# * hit, by the source's call; . = no result given; ! = not confirmed by another sample.
SMILES,PGE2 EP2 inh,JMJD2C inh,NR2E3 ag-1,Furin inh,NR2E3 ag-2,EP2 modulator
O=C1NC(=O)C(Sc2ccccc2[N+](=O)[O-])C(=O)N1,.,69*,-4,.,-17,.
Cc1cccc(-n2c(C)nc3c(Cl)cc(Cl)cc3c2=O)c1,15,.,.,.,.,10
CSc1ncc(CN2C3CCC2CC(O)(c2ccccc2F)C3)cn1 (centres undefined),4,.,.,.,.,-79
CCC(CC)N1CCN(Cc2ccccc2C)CC1,3,.,.,.,.,-10
Cc1ccccc1N1C(=O)NC(=O)/C(=C\c2cnn(-c3ccccc3)c2)C1=O,51*,11,2,0,-34,-57
O=c1c2ccccc2[se]n1-c1ccccc1,47*!,-12,-1,-13,4,-2
CCCn1nc(CC(=O)N2CCCCC2CN2CCCCC2)c2ccccc2c1=O (centres undefined),5,.,.,.,.,-8
OC1(c2ccc(F)cc2)CC2CCC(C1)N2Cc1nnnn1Cc1ccco1 (centres undefined),9,.,.,.,.,-46
CC(C)C[C@H]1C(=O)N2CCC[C@H]2[C@]2(O)O[C@](NC(=O)[C@@H]3C=C4c5cccc6[nH]cc(c56)C[C@H]4N(C)C3)(C(C)C)C(=O)N12,.,.,1,.,-3,.
COc1cccc(CN2CCN(C(=O)COc3ccc(Cl)cc3)CC2)c1OC,11,.,.,.,.,-47
Nc1nc2c(c(=S)[nH]1)[n]([Hg][c]1cc([N+](=O)[O-])ccc1O)c[n+]2[C@H]1O[C@H](CO)[C@@H](O)[C@@H]1O,60*,.,.,.,.,12
O=C1NC(=O)N(Cc2ccc(F)cc2)C(=O)/C1=C/c1cccs1,93*,2,4,-16,-16,-65
C#CCOc1ccccc1CN1C2CCC1CC(O)(c1ccccc1F)C2 (centres undefined),6,.,.,.,.,-35
CO[C@@H]([CH2][Hg][n]1cnc2c1c(=O)n(C)c(=O)n2C)CN1C(=O)c2ccccc2S1(=O)=O,49*,.,.,.,.,30
Cc1ccc2nc3c(cc2c1)CC1(C(=O)N(C)C(=O)N(C)C1=O)C1CCCCN31 (centres undefined),6,56*,3,-84,-89,-9
Nc1c(C(=O)Nc2ccc([As](=O)(O)O)cc2)cnc2nnnn12,52*,.,.,.,.,29
N[C@H](Cc1ccc2oc3cc(=O)c4ccccc4c-3nc2c1)C(=O)O,68*,.,.,.,.,-18
CN(C)CCN(Cc1ccc(F)cc1)C(=O)Cc1nn(C)c(=O)c2ccccc12,4,.,.,.,.,-26
CC(=O)C1CCC2C3CCC4CC(O)CCC4(C)C3CCC12C (centres undefined),.,-9,1,.,0,.
C[N+]1=C(/C=C/Nc2ccccc2)C(C)(C)c2ccccc21,7,2,-3,-4,-15,0
CCCSc1ncc(CN2C3CCC2CC(O)(c2ccc(OC)cc2)C3)cn1 (centres undefined),3,.,.,.,.,-61
CN1/C(=C\C=C\C2=[N+](C)c3ccc4ccccc4c3C2(C)C)C(C)(C)c2ccccc21,114*,12,-4,-11,.,-46
CN1C[C@@H](C(=O)N[C@@]2(C)O[C@@]3(O)[C@H]4CCCN4C(=O)[C@@H](Cc4ccccc4)N3C2=O)C=C2c3cccc4[nH]cc(c34)C[C@@H]21,66*,.,.,.,.,3
C[C@]12CCC3C(CC[C@H]4C[C@@H](O)CC[C@]34C)C1CCC2=O (some centres undefined),42*,8,.,.,15,-37
O=C(O)c1cccc([As]=[As]c2cccc(C(=O)O)c2)c1 (centres undefined),42*,.,.,.,.,27
CCn1c(C)cc(/C=C2\C(=O)NC(=O)N(c3ccccc3C)C2=O)c1C,6,-6,5,5,6,-17
O=C1C(=O)c2cccc3cccc1c23,8,2,0,-28,2,33

# Screening data deposited in PubChem by several laboratories.
